# Measurements from ChEMBL document CHEMBL4190388, “Discovery and Optimization of Indolyl-Containing 4-Hydroxy-2-Pyridone Type II DNA Topoisomerase Inhibitors Active against Multidrug Resistant Gram-negative Bacteria” (J Med Chem, 2018).
# Key:
# Mus musculus [1] = assay: AUC (0 to 24 hrs) in CD1 mouse plasma at 3 mg/kg, iv by LC-MS/MS analysis; format: ADME, organism-based; design: time < 24 hr, dose 3 mg/kg, route intravenous; details: in vivo
# Summary of the method: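 CD-1 mice given a single 3 mg/kg iv dose (n = 3) in 3% DMSO/saline; plasma exposure measured.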
# Mus musculus [2] = assay: Antibacterial activity against Escherichia coli infected in cyclophosphamide treated neutropenic CD1 mouse septicemia model assessed as mouse survival at 3 mg/kg, iv dosed at 1 hr post infection followed by redosing at 5 hrs post infection measured at 96 hrs post infection relative to control; format: functional
# Summary of the method: (§1)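 Female CD-1 mice were made neutropenic with cyclophosphamide ip, 150 mg/kg on day −4 and 100 mg/kg on day −1. […] Compound was given iv in 3% DMSO/saline at 1 and 5 h postinfection, n = 6 per group. Percent survival was scored at 96 h postinfection.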
# Mus musculus [3] = assay: Antibacterial activity against Escherichia coli infected in cyclophosphamide treated neutropenic CD1 mouse septicemia model assessed as mouse survival at 1.5 mg/kg, iv dosed at 1 hr post infection followed by redosing at 5 hrs post infection measured at 96 hrs post infection relative to control; format: functional; summary of the method: as §1
# [4] = Fraction unbound in mouse plasma at 1 uM by equilibrium dialysis method; format: ADME, cell-free
# Acinetobacter baumannii [5] = assay: Antibacterial activity against fluoroquinolone resistant Acinetobacter baumannii isolate MMX2240 by CLSI M100-S17 protocol based method; format: functional
# [6] = Inhibition of Escherichia coli DNA topoisomerase 4 assessed as reduction in decatenation activity using kinetoplast concatenated DNA as substrate after 30 mins by picogreen dye based fluorescence assay
# Escherichia coli [7] = assay: Antibacterial activity against Escherichia coli infected in cyclophosphamide treated neutropenic CD1 mouse septicemia model assessed as mouse survival at 20 mg/kg, iv dosed at 1 hr post infection followed by redosing at 5 hrs post infection measured at 96 hrs post infection relative to control; format: functional; summary of the method: as §1
# Acinetobacter baumannii [8] = assay: Antibacterial activity against beta-lactam resistant Acinetobacter baumannii by broth microdilution method; format: functional; details: Acinetobacter baumannii
# Summary of the method: (§2)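 MICs were determined by CLSI broth methods, except that organisms were grown in brain–heart–infusion medium. The panel comprised wild-type and resistant E. coli and A. baumannii strains, including 12 strains whose details are given by reference.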
# Acinetobacter baumannii [9] = assay: Antibacterial activity against aminoglycoside resistant Acinetobacter baumannii by broth microdilution method; format: functional; details: Acinetobacter baumannii; summary of the method: as §2
# Acinetobacter baumannii [10] = assay: Antibacterial activity against quinolone resistant Acinetobacter baumannii by broth microdilution method; format: functional; details: Acinetobacter baumannii; summary of the method: as §2
# Escherichia coli [11] = assay: Antibacterial activity against beta-lactam resistant Escherichia coli by broth microdilution method; format: functional; details: Escherichia coli; summary of the method: as §2
# [12] = Inhibition of His tagged Escherichia coli ATCC 25922 DNA gyrase A expressed in Escherichia coli BL21 (DE3) pLysS cells assessed as reduction in enzyme-mediated supercoiling of relaxed plasmid DNA pNO1 after 30 mins in presence of biotinylated TFO1 by fluorescence assay
# Escherichia coli [13] = assay: Antibacterial activity against wild type Escherichia coli 1609 by CLSI M100-S17 protocol based method; format: functional
# Escherichia coli [14] = assay: Antibacterial activity against aminoglycoside resistant Escherichia coli by broth microdilution method; format: functional; details: Escherichia coli; summary of the method: as §2
# Acinetobacter baumannii [15] = assay: Antibacterial activity against carbapenem resistant Acinetobacter baumannii by broth microdilution method; format: functional; details: Acinetobacter baumannii; summary of the method: as §2
# Escherichia coli [16] = assay: Antibacterial activity against wild type Escherichia coli by broth microdilution method; format: functional; summary of the method: as §2
# Acinetobacter baumannii [17] = assay: Antibacterial activity against wild type Acinetobacter baumannii ATCC BAA-747 by CLSI M100-S17 protocol based method; format: functional
# Klebsiella pneumoniae = assay: Antibacterial activity against wild type Klebsiella pneumoniae ATCC 35657 by CLSI M100-S17 protocol based method; format: functional
# Escherichia coli [18] = assay: Antibacterial activity against wild type Escherichia coli ATCC 25922 in presence of HSA by CLSI M100-S17 protocol based method; format: functional
# Escherichia coli [19] = assay: Antibacterial activity against fluoroquinolone resistant Escherichia coli SKM18 by CLSI M100-S17 protocol based method; format: functional
# Escherichia coli [20] = assay: Antibacterial activity against Escherichia coli SKM11 by CLSI M100-S17 protocol based method; format: functional
# Escherichia coli [21] = assay: Antibacterial activity against wild type Escherichia coli ATCC 25922 by CLSI M100-S17 protocol based method; format: functional
# DNA gyrase subunit A = DNA gyrase subunit A (Escherichia coli K-12, UniProt P0AES4); assay: Inhibition of His tagged Escherichia coli ATCC 25922 DNA gyrase A SD-LY mutant expressed in Escherichia coli BL21 (DE3) pLysS cells assessed as reduction in enzyme-mediated supercoiling of relaxed plasmid DNA pNO1 after 30 mins in presence of biotinylated TFO1 by fluorescence assay
# Acinetobacter baumannii [22] = assay: Antibacterial activity against multidrug resistant Acinetobacter baumannii by broth microdilution method; format: functional; details: Acinetobacter baumannii; summary of the method: as §2
# Escherichia coli [23] = assay: Antibacterial activity against multidrug resistant Escherichia coli by broth microdilution method; format: functional; details: Escherichia coli; summary of the method: as §2
# Escherichia coli [24] = assay: Antibacterial activity against quinolone resistance Escherichia coli isolate ELZ4251 harboring gyrA/parC mutant by CLSI M100-S17 protocol based method; format: functional
# Acinetobacter baumannii [25] = assay: Antibacterial activity against wild type Acinetobacter baumannii by broth microdilution method; format: functional; summary of the method: as §2
# Escherichia coli [26] = assay: Antibacterial activity against quinolone resistant Escherichia coli by broth microdilution method; format: functional; details: Escherichia coli; summary of the method: as §2
# Acinetobacter baumannii [27] = assay: Bactericidal activity against wild type Acinetobacter baumannii ATCC BAA-747 assessed as reduction of bacterial load at 0.25 to 4 times MIC after 2 hrs by time kill assay; format: functional
# Escherichia coli [28] = assay: Bactericidal activity against wild type Escherichia coli ATCC 25922 assessed as reduction of bacterial load at 0.25 to 8 times MIC after 2 hrs by time kill assay; format: functional
# Acinetobacter baumannii [29] = assay: Bactericidal activity against wild type Acinetobacter baumannii ATCC BAA-747 assessed as reduction of bacterial load after 24 hrs by time kill assay; format: functional, organism-based
# Escherichia coli [30] = assay: Bactericidal activity against wild type Escherichia coli ATCC 25922 assessed as reduction of bacterial load after 24 hrs by time kill assay; format: functional, organism-based
# Sequence of DNA gyrase subunit A (P0AES4 2-875 limits assumed): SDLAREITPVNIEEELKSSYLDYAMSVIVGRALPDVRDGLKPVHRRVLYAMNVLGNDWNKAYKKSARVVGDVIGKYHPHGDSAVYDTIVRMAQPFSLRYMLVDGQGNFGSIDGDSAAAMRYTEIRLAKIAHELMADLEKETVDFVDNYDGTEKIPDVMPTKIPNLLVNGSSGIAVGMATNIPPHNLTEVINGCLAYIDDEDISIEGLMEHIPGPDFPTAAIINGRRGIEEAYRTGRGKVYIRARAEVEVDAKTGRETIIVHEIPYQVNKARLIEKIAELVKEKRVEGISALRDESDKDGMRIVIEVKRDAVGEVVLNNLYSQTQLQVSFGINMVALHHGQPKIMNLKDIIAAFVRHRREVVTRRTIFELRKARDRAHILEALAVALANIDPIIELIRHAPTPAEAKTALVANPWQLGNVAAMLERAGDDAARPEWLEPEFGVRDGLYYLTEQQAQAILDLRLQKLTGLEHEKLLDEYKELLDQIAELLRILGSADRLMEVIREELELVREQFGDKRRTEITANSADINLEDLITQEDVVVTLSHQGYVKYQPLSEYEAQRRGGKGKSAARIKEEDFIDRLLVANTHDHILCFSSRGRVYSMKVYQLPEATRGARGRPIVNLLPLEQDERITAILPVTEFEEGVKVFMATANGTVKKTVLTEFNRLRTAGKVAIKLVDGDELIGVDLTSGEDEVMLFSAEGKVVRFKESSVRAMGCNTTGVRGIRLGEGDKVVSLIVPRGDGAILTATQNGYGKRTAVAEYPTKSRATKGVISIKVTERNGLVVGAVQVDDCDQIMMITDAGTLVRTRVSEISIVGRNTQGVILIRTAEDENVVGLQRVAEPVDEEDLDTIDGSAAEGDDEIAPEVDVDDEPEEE
structure (smiles),measurement,setting,value
COc1c(N2C[C@@H]3CCCN[C@@H]3C2)c(F)cc2c(=O)c(C(=O)O)cn(C3CC3)c12 [MOXIFLOXACIN],AUC,Mus musculus [1],0.64 µg·h/mL
same,survival at 3 mg/kg,Mus musculus [2],100%
same,survival at 1.5 mg/kg,Mus musculus [3],83%
same,Fu,[4],0.8
CCNCc1cc2cc3c(cc2n1C)CCCc1c-3[nH]c(=O)c(C(=O)O)c1O,MIC,Acinetobacter baumannii [5],1.6 µg/mL
same,IC50,[6],2900 nM
same,survival at 20 mg/kg,Escherichia coli [7],83%
same,MIC50,Acinetobacter baumannii [8],2 µg/mL
same,MIC90,Acinetobacter baumannii [8],16 µg/mL
same,MIC,Acinetobacter baumannii [8]; read-out: MIC,0.25 to 32 µg/mL
same,MIC50,Acinetobacter baumannii [9],2 µg/mL
same,MIC90,Acinetobacter baumannii [9],16 µg/mL
same,MIC,Acinetobacter baumannii [9]; read-out: MIC,0.25 to 32 µg/mL
same,MIC50,Acinetobacter baumannii [10],2 µg/mL
same,MIC90,Acinetobacter baumannii [10],16 µg/mL
same,MIC,Acinetobacter baumannii [10]; read-out: MIC,0.25 to 32 µg/mL
same,MIC50,Escherichia coli [11],1 µg/mL
same,MIC90,Escherichia coli [11],1 µg/mL
same,MIC,Escherichia coli [11]; read-out: MIC,0.25 to 1 µg/mL
same,IC50,[12],56 to 100 nM
same,MIC,Escherichia coli [13],1.6 µg/mL
same,MIC50,Escherichia coli [14],1 µg/mL
same,MIC90,Escherichia coli [14],1 µg/mL
same,MIC,Escherichia coli [14]; read-out: MIC,0.25 to 1 µg/mL
same,MIC50,Acinetobacter baumannii [15],2 µg/mL
same,MIC90,Acinetobacter baumannii [15],16 µg/mL
same,MIC,Acinetobacter baumannii [15]; read-out: MIC,0.25 to 32 µg/mL
same,MIC50,Escherichia coli [16],1 µg/mL
same,MIC90,Escherichia coli [16],1 µg/mL
same,MIC,Acinetobacter baumannii [17],0.78 µg/mL
same,MIC,Klebsiella pneumoniae,0.78 µg/mL
same,MIC,Escherichia coli [18],6.3 µg/mL
same,MIC,Escherichia coli [19],0.39 µg/mL
same,MIC,Escherichia coli [20],1.6 µg/mL
same,MIC,Escherichia coli [21],0.39 µg/mL
same,IC50,DNA gyrase subunit A,760 nM
same,MIC50,Acinetobacter baumannii [22],2 µg/mL
same,MIC90,Acinetobacter baumannii [22],16 µg/mL
same,MIC,Acinetobacter baumannii [22]; read-out: MIC,0.25 to 32 µg/mL
same,MIC50,Escherichia coli [23],1 µg/mL
same,MIC90,Escherichia coli [23],1 µg/mL
same,MIC,Escherichia coli [23]; read-out: MIC,0.25 to 1 µg/mL
same,MIC,Escherichia coli [24],1.6 µg/mL
same,MIC50,Acinetobacter baumannii [25],2 µg/mL
same,MIC90,Acinetobacter baumannii [25],16 µg/mL
same,Fu,[4],0.17
same,MIC50,Escherichia coli [26],1 µg/mL
same,MIC90,Escherichia coli [26],1 µg/mL
same,MIC,Escherichia coli [26]; read-out: MIC,0.25 to 1 µg/mL
CCc1c(-c2ccc3c(c2)cc(CN2CCC2)n3C)[nH]c(=O)c(C(=O)O)c1O,MIC,Acinetobacter baumannii [5],6.3 µg/mL
same,MIC,Acinetobacter baumannii [17],0.39 µg/mL
same,MIC,Klebsiella pneumoniae,0.78 µg/mL
same,MIC,Escherichia coli [18],1.6 µg/mL
same,MIC,Escherichia coli [19],1.6 µg/mL
same,Activity,Acinetobacter baumannii [27],2 log10CFU
same,MIC,Escherichia coli [21],0.39 µg/mL
same,Activity,Escherichia coli [28],3 log10CFU
same,MIC,Escherichia coli [24],1.6 µg/mL
same,Activity,Acinetobacter baumannii [29],Dose-dependent effect
same,Activity,Escherichia coli [30],Dose-dependent effect
